This is a sample that favours compounds with a hit; in the whole collection about 3.5% have one here.
MrgX1 PAM: human MrgX1 positive allosteric modulation, primary screen; Q96LB2; MrgX1-HEK293, Fluo-4 calcium flux, FDSS; active compounds read high; B-score at 10 µM; 310,000 compounds, 0.63% hits; AID 588675;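 active = plate-corrected calcium response at least 3 library SD above typical, normal starting fluorescence, not activating the receptor alone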;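 also: compound read alongside a low EC10 to EC30 dose of BAM8-22 agonist; peak minus trough fluorescence over baseline measured at the second addition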
Target sequence (Q96LB2 whole entry, looked up): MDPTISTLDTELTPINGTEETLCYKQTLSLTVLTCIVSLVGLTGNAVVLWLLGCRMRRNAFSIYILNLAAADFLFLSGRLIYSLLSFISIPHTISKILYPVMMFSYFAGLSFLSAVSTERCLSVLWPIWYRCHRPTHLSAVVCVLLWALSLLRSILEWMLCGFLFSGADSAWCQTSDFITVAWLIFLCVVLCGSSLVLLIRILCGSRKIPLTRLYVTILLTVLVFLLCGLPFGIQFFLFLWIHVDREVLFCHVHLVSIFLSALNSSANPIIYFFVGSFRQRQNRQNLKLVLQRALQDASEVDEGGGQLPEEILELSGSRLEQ
RGS4 inh: inhibitors of human RGS4; P49798; HEK293 M3R/RGS4 inducible, Fluo-4 calcium flux; active compounds read high; triggered by carbachol at its EC20; B-score at 10 µM; 310,000 compounds, 0.45% hits; AID 463165;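 active = B-score, a plate-corrected calcium signal, over three deviations above library mean, with baseline fluorescence within five deviations of library mean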;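 also: RGS4 expression induced by doxycycline in cells with stable M3 receptor; B-score is computed from the integrated fluorescence ratio over baseline after carbachol; higher B-score means a larger calcium signal and so more RGS4 inhibition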
Target sequence (P49798 whole entry, looked up): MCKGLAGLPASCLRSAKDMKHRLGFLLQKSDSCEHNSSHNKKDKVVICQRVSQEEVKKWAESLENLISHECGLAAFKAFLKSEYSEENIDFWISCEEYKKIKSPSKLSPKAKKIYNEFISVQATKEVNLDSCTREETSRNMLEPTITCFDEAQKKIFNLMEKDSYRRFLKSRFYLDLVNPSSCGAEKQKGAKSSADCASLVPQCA
RGS4 act: RGS4 potentiation or activation | AID 463111 | 310,000 compounds, 0.92% hits | B-score at 10 µM | HEK293 M3R/inducible RGS4, carbachol calcium flux Fluo4; active compounds read low;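 active = B-score of the integrated calcium signal more than 4 SD below the library mean, with starting fluorescence not abnormally high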;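 also: negative B-score means reduced calcium response which marks RGS4 activation or potentiation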
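test system = HEK293 cells with stable M3R and inducible RGS4 | schedule = recording 10 s baseline at 1 Hz, 100 s post-agonist | technique = Fluo4-AM (2 µM) calcium-flux fluorescence, kinetic read | measure = Agonist-evoked peak-minus-minimum fluorescence over baseline, integrated ratio, B score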
MrgX1 agonist: human MrgX1 receptor agonism, primary screen. Q96LB2. MrgX1-HEK293 cells, Fluo-4 calcium fluorescence, agonist mode; active compounds read high. B-score at 10 µM. 310,000 compounds, 0.44% hits;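 active = calcium response B-score plate-corrected fluorescence ratio at least 3 library SD, with starting fluorescence B-score inside 5 SD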
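Assay system: stable human MrgX1 HEK293 cell line. Quantity: 15,000 cells per well. Schedule: cells plated overnight, dye loaded 0.5 h 37 °C, 0.5 h room temperature. Detection: Fluo-4 NW calcium-flux fluorescence, kinetic read. Read-out basis: peak-minus-minimum fluorescence over baseline, converted to B scores. Control set: positive and negative control wells on each plate.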
MrgX1 antagonist: antagonists of human MrgX1 receptor; 310,000 compounds, 1.3% hits; B-score at 10 µM; MRGX1-HEK293 calcium flux, Fluo-4, BAM8-22 antagonism; active compounds read low;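 active = calcium-response B-score plate-corrected more than 3 library SD below zero, starting fluorescence within 5 deviations, no agonist response on first addition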;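 also: peak minus trough fluorescence over baseline after final BAM8-22 challenge near maximal dose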
RGS4 act valid: confirmation of RGS4 activators. shares compounds with RGS4 act. HEK293 M3R/RGS4 inducible, carbachol calcium flux Fluo4. inhibition, % at 10 µM. 1,100 compounds, 89% hits. AID 602282;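 active = inhibition above 3 SD of the buffer control wells, cut at about 41% in these data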;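 also: signal is the integrated peak-minus-minimum Fluo4 fluorescence over baseline ratio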
M3R Ca counter: activity in cells without induced RGS4 expression. shares compounds with RGS4 act. HEK293 M3R non-induced RGS4, Fluo4 calcium flux; after carbachol challenge at its EC90. inhibition, % at 10 µM. 1,100 compounds, 82% hits. AID 602283;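 active = inhibition exceeding 3 SD of buffer-only control wells, cut at about 26% in these data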;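 also: percent drop in integrated peak-minus-baseline over baseline Fluo4 ratio after carbachol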
* = called active by the depositor.

`CCN(CC)CCNC(=O)c1ccc(NC(=O)c2c(C)nn(-c3ccc(F)cc3)c2Cl)cc1` gave MrgX1 PAM inactive, RGS4 inh inactive, RGS4 act -9.8*, MrgX1 agonist inactive, MrgX1 antagonist inactive, RGS4 act valid 92* and M3R Ca counter 88*.
`O=C(CSc1ccc(Cl)cc1)Nc1cccc(-c2nc3ncccc3o2)c1` gave MrgX1 PAM inactive, RGS4 inh inactive, RGS4 act -8.7*, MrgX1 agonist inactive, MrgX1 antagonist inactive, RGS4 act valid 92* and M3R Ca counter 92*.
For Cc1c(-n2c(SC(C)C(=O)NC(N)=O)nc3ccccc3c2=O)c(=O)n(-c2ccccc2)n1C (stereo not given) the results were MrgX1 PAM inactive, RGS4 inh inactive, RGS4 act inactive, MrgX1 agonist inactive and MrgX1 antagonist inactive.
`COc1ccc(S(=O)(=O)NCc2cc(=O)n(C)c(=O)n2C)cc1F` gave MrgX1 PAM inactive, RGS4 inh inactive, RGS4 act inactive, MrgX1 agonist inactive and MrgX1 antagonist inactive.
O=C(CCN1CCOCC1)N1c2ccccc2Sc2ccc(Cl)cc21 was read as MrgX1 PAM inactive, RGS4 inh inactive, RGS4 act -8.9*, MrgX1 agonist inactive, MrgX1 antagonist inactive, RGS4 act valid 92* and M3R Ca counter 90*.
CCOc1ccc(OCCCC(=O)N(C)CC(=O)Nc2ccc(N3CCOCC3)cc2)cc1 was read as MrgX1 PAM inactive, RGS4 inh inactive, RGS4 act inactive, MrgX1 agonist inactive and MrgX1 antagonist inactive.
`COc1ccc(S(=O)(=O)N2CCC(N3CCN(Cc4ccccc4)CC3)CC2)cc1` gave MrgX1 PAM inactive, RGS4 inh inactive, RGS4 act -8*, MrgX1 agonist inactive, MrgX1 antagonist inactive, RGS4 act valid 86* and M3R Ca counter 50*.
CSc1nc(NCCCO)c2c3c(sc2n1)CN(C)CC3 was read as MrgX1 PAM inactive, RGS4 inh inactive, RGS4 act -7.8*, MrgX1 agonist inactive, MrgX1 antagonist inactive, RGS4 act valid 0 and M3R Ca counter 0.
For COc1cc(/C=C2\CC/C(=C\c3cc(OC)c(OC)c(OC)c3)C2=O)cc(OC)c1OC the results were MrgX1 PAM inactive, RGS4 inh inactive, RGS4 act inactive, MrgX1 agonist inactive and MrgX1 antagonist inactive.
For CC1CCCCC1NC(=O)CSc1nnc(CC(=O)Nc2ccccc2F)n1C (stereo not given) the results were MrgX1 PAM inactive, RGS4 inh inactive, RGS4 act inactive, MrgX1 agonist inactive and MrgX1 antagonist inactive.
Screening CCOc1ccc2c(c1)sc(N)[n+]2Cc1cc(C)cc2cccnc12 returned MrgX1 PAM inactive, RGS4 inh inactive, RGS4 act -11*, MrgX1 agonist inactive, MrgX1 antagonist inactive, RGS4 act valid 90* and M3R Ca counter 46*.
For CCc1nc(SCC(=O)N2CCCc3ccccc32)c2oc3ccccc3c2n1 the results were MrgX1 PAM inactive, RGS4 inh inactive, RGS4 act -9.4*, MrgX1 agonist inactive, MrgX1 antagonist inactive, RGS4 act valid 90* and M3R Ca counter 71*.
Screening CCOCc1c(C(=O)NC2=Nc3ccccc3NC(CC)=C2C(=O)OCC)oc2ccccc12 returned MrgX1 PAM inactive, RGS4 inh inactive, RGS4 act -8.9*, MrgX1 agonist inactive, MrgX1 antagonist inactive, RGS4 act valid 76* and M3R Ca counter 84*.
CCOC(=O)CNC(=O)C1CCN(S(=O)(=O)c2ccc(-c3nn[nH]n3)cc2)CC1 was read as MrgX1 PAM inactive, RGS4 inh inactive, RGS4 act inactive, MrgX1 agonist inactive and MrgX1 antagonist inactive.
Screening CN(CC#CC(O)(c1ccccc1)c1ccccc1)C(C)(C)C returned MrgX1 PAM inactive, RGS4 inh inactive, RGS4 act -10*, MrgX1 agonist inactive, MrgX1 antagonist inactive, RGS4 act valid 94* and M3R Ca counter 91*.
`COc1cccc(C2SCC(=O)N2c2ccc(C)cc2)c1OC` (stereo not given) gave MrgX1 PAM inactive, RGS4 inh inactive, RGS4 act -8.9*, MrgX1 agonist inactive, MrgX1 antagonist inactive, RGS4 act valid 92* and M3R Ca counter 86*.
`Cc1ccc(S(=O)(=O)N2CCOC23CCN(C(=O)c2ccccc2Br)CC3)cc1` gave MrgX1 PAM inactive, RGS4 inh inactive, RGS4 act inactive, MrgX1 agonist inactive and MrgX1 antagonist inactive.
`COc1cc(O)c(CC=C(C)C)c(O)c1C(=O)CCc1ccc(O)cc1` gave MrgX1 PAM inactive, RGS4 inh inactive, RGS4 act -9.3*, MrgX1 agonist inactive, MrgX1 antagonist inactive, RGS4 act valid 91* and M3R Ca counter 76*.
For O=C(O)c1ccc2c(=O)n3c(nc2c1)/C(=C/c1cccc(O)c1)CC3 the results were MrgX1 PAM inactive, RGS4 inh inactive, RGS4 act inactive, MrgX1 agonist inactive and MrgX1 antagonist inactive.
For Nc1ccc(-c2nc3ccc([N+](=O)[O-])cc3[nH]2)cc1 the results were MrgX1 PAM inactive, RGS4 inh inactive, RGS4 act inactive, MrgX1 agonist inactive and MrgX1 antagonist inactive.
`Cc1nccn1CCc1n[nH]c(=S)n1Cc1ccccc1` gave MrgX1 PAM inactive, RGS4 inh inactive, RGS4 act -9.5*, MrgX1 agonist inactive, MrgX1 antagonist inactive, RGS4 act valid 86* and M3R Ca counter 68*.
`Cc1ccc(/C=N/NC(=O)CSc2nc3ccccc3c(=O)n2-c2ccccc2C)s1` gave MrgX1 PAM inactive, RGS4 inh inactive, RGS4 act inactive, MrgX1 agonist inactive and MrgX1 antagonist inactive.
For Cc1ccc(S(=O)(=O)n2cnc3ccccc32)cc1[N+](=O)[O-] the results were MrgX1 PAM inactive, RGS4 inh inactive, RGS4 act inactive, MrgX1 agonist inactive and MrgX1 antagonist inactive.
For COc1[nH]c(/N=C/c2ccccc2)c(C#N)c1C#N the results were MrgX1 PAM inactive, RGS4 inh inactive, RGS4 act -8.4*, MrgX1 agonist inactive, MrgX1 antagonist inactive, RGS4 act valid 0 and M3R Ca counter 0.
For Cc1ccc(C(OCC(C)(C)C[N+](C)(C)C)c2ccccc2)cc1 (stereo not given) the results were MrgX1 PAM inactive, RGS4 inh inactive, RGS4 act -11*, MrgX1 agonist inactive, MrgX1 antagonist inactive, RGS4 act valid 88* and M3R Ca counter 63*.

Assay outcomes: PubChem BioAssay, Johns Hopkins Ion Channel Center
